Screening results deposited in PubChem by The Scripps Research Institute Molecular Screening Center.
The list is not random: actives were taken first. Their share in the collection is about 3.7%.
HCV core dimer: blocks dimerization of HCV core protein; TR-FRET GST/Flag-core106 dimerization, 1536-well; inhibition, % at 5 µM; actives 0.33% (n = 300,000); AID 1899;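 active means inhibition above the mean of all tested compounds plus 3 SD, set per screening campaign, cut at about 45% in these data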
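System: GST/Flag-tagged HCV core106 proteins. Incubation: compound-protein-antibody incubation 4 h at 22.5 °C. Technique: HTRF with 340 nm excitation, 617/671 nm emission. Medium: KF-containing HEPES buffer, pH 7.45, DTT, CHAPS, BSA. Read-out: inhibition (%) from 671 over 617 nm ratio. Also added: Eu(K)-anti-GST 90 ng/mL plus XL665-anti-Flag 1 µg/mL.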
HCV NS3 hel inh: blocks Hepatitis C virus NS3 helicase unwinding; AID 1800; NS3 helicase DNA unwinding, Cy5 molecular beacon fluorescence; actives 0.56% (n = 290,000); inhibition, % at 10.9 µM;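 active means inhibition above the mean of all tested compounds plus 3 SD, set per campaign, cut at about 35% in these data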;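 further: 0% = DMSO wells and 100% = thioflavine S control wells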
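Control set: DMSO versus 110 µM thioflavine S; Material: NS3 helicase fragment of HCV; Measured by: Cy5 fluorescence at 0 and 60 min, beacon hairpin quenching; Read-out basis: percent inhibition from t60/t0 fluorescence ratio; Times: reaction time 60 min, 25 °C; Repeats: single replicate; Compound dosing: single dose, 10.9 µM nominal final, DMSO 0.8% final.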
TAAR1 agonist: agonists of human TAAR1. Q96RJ0. CHO RD-HGA16 TAAR1, Fluo-8 calcium fluorescence; vehicle wells 0%, saturating PEA agonist 100%. activation, % at 3 µM. actives 0.99% (n = 360,000). AID 624467;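 active means activation above the mean activation of all test compounds in the run plus 3 SD, cut at about 38% in these data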
Target sequence (Q96RJ0 whole entry, looked up): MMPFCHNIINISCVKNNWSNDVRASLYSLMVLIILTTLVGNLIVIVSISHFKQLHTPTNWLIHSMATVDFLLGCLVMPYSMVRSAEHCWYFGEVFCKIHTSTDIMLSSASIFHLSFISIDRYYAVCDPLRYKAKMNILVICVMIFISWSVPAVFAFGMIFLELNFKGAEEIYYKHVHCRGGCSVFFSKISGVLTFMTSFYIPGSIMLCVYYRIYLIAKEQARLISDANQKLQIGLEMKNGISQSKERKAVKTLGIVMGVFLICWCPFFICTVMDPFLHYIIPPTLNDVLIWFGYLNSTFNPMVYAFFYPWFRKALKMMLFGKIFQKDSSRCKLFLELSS
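System: CHO RD-HGA16 cells carrying human TAAR1 plus Gα16; Incubation: 17-24 h seeding, 75 min 37 °C dye, 30 min RT; Measured by: Fluo-8 fluorescence, 5 s baseline then 140 s kinetic read; Control set: DMSO and PEA EC100; Replication: single well for each compound.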
TAAR1 antag: antagonists of human TAAR1; Q96RJ0; actives 1.5% (n = 360,000); inhibition, % at 3 µM; CHO RD-HGA16 TAAR1, Fluo-8 calcium fluorescence, antagonist;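 active means inhibition above a per-plate cutoff, the mean inhibition of test compounds on that plate plus 3 SD, cut at about 49% in these data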;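 further: 0% = DMSO plus EC80 beta-PEA response and 100% = DMSO alone without agonist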
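Assay system: CHO-derived RD-HGA16 cells stably expressing human TAAR1 plus Gα16. Timing: 140 s kinetic read after compound, 140 s after agonist. Technique: kinetic Fluo-8 calcium fluorescence measurement. Measure: % inhibition of agonist calcium response.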
rCAG RNA binder: molecules binding r(CAG) RNA repeats; r(CAG) RNA repeat, TO-PRO-1 dye displacement fluorescence; inhibition, % at 3 µM; actives 1.3% (n = 370,000);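 active means inhibition above the plate cutoff, the mean of all test compounds on that plate plus 3 SD, cut at about 35% in these data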;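 further: 0% = DMSO alone and 100% = 100 µM mitoxantrone as full dye displacement; higher means more dye released from RNA so lower well fluorescence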
Numbers without * were called inactive; i = inactive; / = not tested or not shown.

SMILES | HCV core dimer | HCV NS3 hel inh | TAAR1 agonist | TAAR1 antag | rCAG RNA binder
CCOC(=O)N(C)[C@H]1C[C@H]2c3[nH]c4c(-c5ccc6c(c5)OCO6)cccc4c3CCN2C(=O)[C@H]1[C@H](C)O | / | / | / | / | 9
CC(C)(C)OC(=O)NCCCCCNC(=O)c1nc[nH]c1C(=O)NCc1ccc(CNC(=O)OC(C)(C)C)cc1 | / | / | 23 | 81* | -4
CC(C)CNS(=O)(=O)c1ccc(CCC(=O)Nc2cc(Cl)ccc2Oc2ccccc2)cc1 | 15 | -6 | 7 | 63* | 6
C/C(=N\NC(=O)COc1ccccc1-c1ccccc1)c1ccc(O)cc1O | 7 | -4 | -1 | 50* | 10
COc1ccc(CC(N)c2csc(NC(=O)c3cccc(OC(F)(F)F)c3)n2)cc1 (stereo not drawn) | / | / | 36 | 41 | 11
CC1CCC(CN2C(Nc3ccccc3)=NC[C@@H]2Cc2ccccc2)CC1 (stereo partly drawn) | / | / | 44* | 15 | 3
CN(C)CCNc1nc2sc3c(c2c(=O)n1CCc1ccccc1)CCCCC3 | -3 | -59 | 40* | 36 | 3
C=CCn1c(COc2ccc(CC)cc2)nnc1SC/C(O)=C(\C#N)c1nc2ccccc2[nH]1 | 70* | 1 | 4 | 11 | 22
COc1ccc(CN(C(=O)CSc2nnc(-c3c[nH]c4ccccc34)o2)c2ccc(F)cc2)cc1OC | 14 | -18 | 26 | 82* | 9
Cc1ccc(C)c(OC(C)C(=O)Nc2nccs2)c1 (stereo not drawn) | -12 | 4 | 6 | -8 | -2
Cc1ccc(-n2c(Cc3cccs3)nnc2SCC(=O)Nc2ccccc2-c2ccccc2)cc1 | / | / | / | / | 3
CCN(CC)C(=O)CC[C@@H]1CC[C@]2(CCCN(C(=O)C(C)(C)C)C2)O1 | / | / | / | / | -2
O=C(CSc1nc2ccccc2o1)NN=C/C=C\c1ccccc1[N+](=O)[O-] | / | / | / | / | 14
COc1cc([C@@H]2CC=C(C(=O)O)[C@H](c3ccc(F)cc3)N2S(=O)(=O)c2ccc(C)cc2)cc(OC)c1OC | 12 | / | 4 | -1 | 30
COc1ccc(OC)c(S(=O)(=O)CC(=O)c2cc3ccc(OC)cc3oc2=O)c1 | 62* | 27 | / | / | /
FC(F)(F)c1cccc(N2CCN(C3=Nc4ccccc4Sc4ccccc43)CC2)c1 | / | / | / | / | 7
CC(C)Cc1ccc(C(C)NC(=O)Cc2ccc(S(=O)(=O)N3CCOCC3)s2)cc1 (stereo not drawn) | 8 | / | 38* | 45 | -4
COCCCn1cc(CN2CC=CS2(=O)=O)nn1 | / | / | / | / | 3
CCCNS(=O)(=O)c1ccc(CCC(=O)Nc2cc(Cl)ccc2Oc2ccccc2)cc1 | / | -7 | 9 | 69* | 9
S=c1nc(SCc2ccccc2)[nH]c2ccccc12 | 65* | 7 | 7 | 24 | 22
Nc1ccc(-c2c3ccc(=O)cc-3oc3cc(O)ccc23)cc1C(=O)O | -3 | 3 | 212* | 68* | i
Cc1cc(C(=O)COC(=O)c2ccc(Cl)c(S(N)(=O)=O)c2)c(C)n1C1CC1 | 12 | / | 10 | 49* | 7
CCOC(=O)N1CCN(c2cc(NCCC(=O)O)c3c4c(onc24)-c2ccccc2C3=O)CC1 | -60 | 36* | / | / | /
Cc1ccc(Cn2cc(/C=C/C(=O)O)c(-c3ccccc3)n2)cc1 | 1 | 18 | 2 | 20 | 9
CCOc1ccc(-n2c(SCC(=O)Nc3ccccc3-c3ccccc3)nnc2-c2ccccc2)cc1 | / | / | / | / | 5
SMILES | HCV core dimer | HCV NS3 hel inh | TAAR1 agonist | TAAR1 antag | rCAG RNA binder
CC(C)(C)OC(=O)NCCc1ccccc1/C=C/S(=O)(=O)NC1CCCC1 | / | / | / | / | 3
Cc1[nH]c2ccccc2c1C(=O)COC(=O)c1ccccc1O | / | / | 12 | 65* | 6
O=C(Nc1ccc2c(c1)CCCN2C(=O)c1ccccc1)c1ccccc1 | 2 | 2 | 12 | 58* | -5
CCOc1ccc(C(=O)N/N=C/c2ccc(-c3ccc(S(=O)(=O)Nc4ncccn4)cc3)o2)cc1 | 1 | 10 | 12 | 15 | 57*
Nc1ccc(O)c(-c2nc3ccccc3s2)c1 | 82* | 16 | 1 | 20 | 18
COC(=O)[C@]12C[C@H](CC(=O)NCCc3ccccc3OC)C(=O)N(CCC3=CCCCC3)C1=C[C@H](C(C)(C)C)O[C@@H]2C | / | / | 27 | -4 | 8
